Measurements taken from ChEMBL document CHEMBL4828728, “Antiplasmodial 2-thiophenoxy-3-trichloromethyl quinoxalines target the apicoplast of Plasmodium falciparum” (Eur J Med Chem, 2021).

test system: Plasmodium falciparum; experiment: Antiplasmodial activity against multidrug-resistant Plasmodium falciparum K1 infected in human erythrocytes assessed as reduction in parasite growth incubated for 72 hrs by SYBR green I fluorescence based assay; format: functional, organism-based; settings: K1, Erythrocyte

| Compound | EC50 |
| --- | --- |
| Clc1ccc(Sc2nc3ccccc3nc2C(Cl)(Cl)Cl)c(Cl)c1 | 900 nM |
| COc1ccccc1Sc1nc2ccccc2nc1C(Cl)(Cl)Cl | 740 nM |
| Fc1cccc(Sc2nc3ccccc3nc2C(Cl)(Cl)Cl)c1 | 310 nM |
| COc1ccc(Sc2nc3ccccc3nc2C(Cl)(Cl)Cl)cc1 | 650 nM |
| Fc1ccccc1Sc1nc2ccccc2nc1C(Cl)(Cl)Cl | 320 nM |
| O=[N+]([O-])c1ccc(Sc2nc3ccccc3nc2C(Cl)(Cl)Cl)cc1 | 250 nM |
| ClC(Cl)(Cl)c1nc2ccccc2nc1Sc1ccc(Br)cc1 | 460 nM |
| Clc1ccc(Sc2nc3ccccc3nc2C(Cl)(Cl)Cl)cc1 | 500 nM |
| Fc1ccc(Sc2nc3ccccc3nc2C(Cl)(Cl)Cl)cc1 | 360 nM |
| FC(F)(F)c1ccc(Sc2nc3ccccc3nc2C(Cl)(Cl)Cl)cc1 | 500 nM |
| Clc1ccccc1Sc1nc2ccccc2nc1C(Cl)(Cl)Cl | 500 nM |
| FC(F)(F)Oc1ccc(Sc2nc3ccccc3nc2C(Cl)(Cl)Cl)cc1 | 360 nM |

test system: not listed separately; experiment: Cytotoxicity against human HepG2 cells assessed as reduction in cell viability measured after 72 hrs by MTT assay; format: cell-based; settings: not given
Summary of the method: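 HepG2 in MEM with 10% FBS, 5×10³ cells/well; 24 h attachment, then serial dilutions (DMSO <0.5% final) for 72 h at 37 °C, wells checked for precipitate. MTT 0.5 mg/mL for 2 h, formazan in DMSO, A570 with 630 nm reference. Viability versus untreated; doxorubicin positive control; CC50 from dose-response curve, triplicates, mean of three independent experiments.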

| Compound | CC50 at 72 h |
| --- | --- |
| Clc1ccc(Sc2nc3ccccc3nc2C(Cl)(Cl)Cl)c(Cl)c1 | > 31.2 µM |
| COc1ccccc1Sc1nc2ccccc2nc1C(Cl)(Cl)Cl | 42.6 µM |
| Fc1cccc(Sc2nc3ccccc3nc2C(Cl)(Cl)Cl)c1 | 35.9 µM |
| COc1ccc(Sc2nc3ccccc3nc2C(Cl)(Cl)Cl)cc1 | > 1.9 µM |
| Fc1ccccc1Sc1nc2ccccc2nc1C(Cl)(Cl)Cl | 40.5 µM |
| O=[N+]([O-])c1ccc(Sc2nc3ccccc3nc2C(Cl)(Cl)Cl)cc1 | 19.9 µM |
| ClC(Cl)(Cl)c1nc2ccccc2nc1Sc1ccc(Br)cc1 | 42.2 µM |
| Fc1ccc(Sc2nc3ccccc3nc2C(Cl)(Cl)Cl)cc1 | 30.8 µM |
| FC(F)(F)c1ccc(Sc2nc3ccccc3nc2C(Cl)(Cl)Cl)cc1 | 29.9 µM |
| Clc1ccccc1Sc1nc2ccccc2nc1C(Cl)(Cl)Cl | 36.9 µM |
| FC(F)(F)Oc1ccc(Sc2nc3ccccc3nc2C(Cl)(Cl)Cl)cc1 | 21 µM |

test system: Plasmodium falciparum; experiment: Antiplasmodial activity against Plasmodium falciparum 3D7; format: functional, organism-based; settings: not given

| Compound | EC50 |
| --- | --- |
| Oc1cc(Cl)ccc1Oc1ccc(Cl)cc1Cl [TRICLOSAN] | 1550 nM |

test system: not listed separately; experiment: Aqueous solubility of the compound; format: physicochemical; settings: buffer

| Compound | solubility |
| --- | --- |
| Clc1ccc(Sc2nc3ccccc3nc2C(Cl)(Cl)Cl)c(Cl)c1 | Soluble |
| COc1ccccc1Sc1nc2ccccc2nc1C(Cl)(Cl)Cl | Soluble |
| Fc1cccc(Sc2nc3ccccc3nc2C(Cl)(Cl)Cl)c1 | Soluble |
| Fc1ccccc1Sc1nc2ccccc2nc1C(Cl)(Cl)Cl | Soluble |
| O=[N+]([O-])c1ccc(Sc2nc3ccccc3nc2C(Cl)(Cl)Cl)cc1 | Soluble |
| ClC(Cl)(Cl)c1nc2ccccc2nc1Sc1ccc(Br)cc1 | Soluble |
| Fc1ccc(Sc2nc3ccccc3nc2C(Cl)(Cl)Cl)cc1 | Soluble |
| FC(F)(F)c1ccc(Sc2nc3ccccc3nc2C(Cl)(Cl)Cl)cc1 | Soluble |
| Clc1ccccc1Sc1nc2ccccc2nc1C(Cl)(Cl)Cl | Soluble |
| FC(F)(F)Oc1ccc(Sc2nc3ccccc3nc2C(Cl)(Cl)Cl)cc1 | Soluble |

test system: not listed separately; experiment: Selectivity index, ratio of CC50 for cytotoxicity against human HepG2 cells to EC50 for antiplasmodial activity against multidrug-resistant Plasmodium falciparum K1 infected in human erythrocytes; format: toxicity, cell-based; settings: read-out: Ratio CC50/EC50

| Compound | selectivity ratio |
| --- | --- |
| Clc1ccc(Sc2nc3ccccc3nc2C(Cl)(Cl)Cl)c(Cl)c1 | > 34.7 |
| COc1ccccc1Sc1nc2ccccc2nc1C(Cl)(Cl)Cl | 56.8 |
| Fc1cccc(Sc2nc3ccccc3nc2C(Cl)(Cl)Cl)c1 | 116 |
| COc1ccc(Sc2nc3ccccc3nc2C(Cl)(Cl)Cl)cc1 | > 3 |
| Fc1ccccc1Sc1nc2ccccc2nc1C(Cl)(Cl)Cl | 127 |
| O=[N+]([O-])c1ccc(Sc2nc3ccccc3nc2C(Cl)(Cl)Cl)cc1 | 79.6 |
| ClC(Cl)(Cl)c1nc2ccccc2nc1Sc1ccc(Br)cc1 | 93 |
| Clc1ccc(Sc2nc3ccccc3nc2C(Cl)(Cl)Cl)cc1 | 77.2 |
| Fc1ccc(Sc2nc3ccccc3nc2C(Cl)(Cl)Cl)cc1 | 85.6 |
| FC(F)(F)c1ccc(Sc2nc3ccccc3nc2C(Cl)(Cl)Cl)cc1 | 59.8 |
| Clc1ccccc1Sc1nc2ccccc2nc1C(Cl)(Cl)Cl | 73.8 |
| FC(F)(F)Oc1ccc(Sc2nc3ccccc3nc2C(Cl)(Cl)Cl)cc1 | 58.3 |

test system: not listed separately; experiment: Aqueous solubility of the compound assessed as precipitation of the compound at >1.9 uM; format: physicochemical; settings: buffer

| Compound | solubility |
| --- | --- |
| COc1ccc(Sc2nc3ccccc3nc2C(Cl)(Cl)Cl)cc1 | Insoluble |
